Active and inactive are the calls of the source. The calls are words filed in the database; no cut-off is given here.
Columns and labels:
[1] = biological target: T1, Voltage-dependent T-type calcium channel subunit alpha-1H (Homo sapiens, UniProt O95180); assay: Inhibition of Cav3.2 alpha1H (unknown origin) expressed in HEK293 cells assessed as reduction in KCl-induced depolarization mediated intracellular Ca2+ level at 10 uM by fluo3/AM based high throughput screening assay relative to control; type: cell-based
In short: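 HEK293 cells stably expressing the T-type channel were kept under puromycin/geneticin selection with 10% FBS at 37 °C and 5% CO2. Cells were seeded at 4×10^4 per well and loaded with fluo3/AM plus 0.001% Pluronic F-127 in HEPES buffer (pH 7.4, 1.8 mM CaCl2) for 60 min at room temperature. The KCl depolarisation-evoked [Ca2+]i rise was read on FDSS6000.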

[2] = biological target: T1, Voltage-dependent T-type calcium channel subunit alpha-1H; assay: Inhibition of Cav3.2 alpha1H (unknown origin) expressed in HEK293 cells by whole-cell patch clamp assay; type: cell-based
In short: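 Whole-cell patch clamp was done on T-type channel-expressing cells. Currents were evoked every 15 s by a 50-ms step from −100 mV to −30 mV. IC50 for peak current was obtained by fitting a dose-response curve and given ± SD.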

[3] = biological target: CYP2C9 (Homo sapiens, UniProt P11712); assay: Inhibition of recombinant human CYP2C9 expressed in baculosomes assessed as residual activity at 10 uM using vivid BOMCC/BOMF/OOMR as substrate after 15 mins in presence of NADPH by fluorescence assay relative to control; type: ADME; settings: probe Vivid BOMCC/BOMF/OOMR, read-out: Activity
In short: (§1)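 Test compounds at 10 μM were premixed with baculosome CYP plus a regeneration system. After 15 min at 37 °C, Vivid substrates and NADPH were added. Remaining enzyme activity was read by fluorescence and expressed as % of control, as mean ± SD of triplicates. Isoform-selective inhibitors served as positive controls.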

[4] = biological target: CYP2D6 (Homo sapiens, UniProt P10635); assay: Inhibition of recombinant human CYP2D6 expressed in baculosomes assessed as residual activity at 10 uM using vivid EOMCC/MOBFC as substrate after 15 mins in presence of NADPH by fluorescence assay relative to control; type: ADME; settings: probe Vivid EOMCC/MOBFC, read-out: Activity; in short: as §1
[5] = Stability in human liver microsomes assessed as parent compound remaining at 1 uM after 30 mins in presence of NADPH by LC-MS/MS analysis; type: ADME, microsome; settings: read-out: Stability
In short: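 Test compound at 1 μM was incubated with pooled human liver microsomes in potassium phosphate buffer with 1.2 mM NADPH at 37 °C for 30 min. The reaction was stopped with cold acetonitrile containing internal standard. Supernatant was analysed by LC-MS/MS for % remaining.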

[6] = biological target: CYP3A4 (Homo sapiens, UniProt P08684); assay: Inhibition of recombinant human CYP3A4 expressed in baculosomes assessed as residual activity at 10 uM using vivid BOMCC/DBOMF/BOMR as substrate after 15 mins in presence of NADPH by fluorescence assay relative to control; type: ADME; settings: probe Vivid BOMCC/DBOMF/BOMR, read-out: Activity; in short: as §1
[7] = tested on: Rattus norvegicus; assay: Anti-algetic activity in rat streptozotocin-induced neuropathic pain model assessed as reduction in heat hypersensitivity at 50 mg/kg, po measured after 3 hrs in presence of gabapentin; type: functional, organism-based
In short: (§2)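 Neuropathic pain was induced in rats by i.p. streptozotocin at 65 mg/kg and confirmed at 4 weeks by glucose and behaviour. Rats received a single oral 50 mg/kg dose, alone or together with gabapentin at 50 mg/kg (n = 6–7). Mechanical allodynia (von Frey) and heat hypersensitivity were tested at 1, 3 and 5 h. Paired t-test was used versus pre-dose.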

[8] = tested on: Rattus norvegicus; assay: Anti-algetic activity in rat streptozotocin-induced neuropathic pain model assessed as reduction in heat hypersensitivity at 100 mg/kg, po measured after 3 hrs; type: functional, organism-based
In short: (§3)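 STZ-diabetic rats were made by i.p. streptozotocin at 65 mg/kg. After 4 weeks, rats with confirmed neuropathic pain were selected by blood glucose and behavioural testing. A single oral dose of 100 mg/kg was given (n = 5–6). Mechanical allodynia was tested by von Frey, and heat hypersensitivity was also assessed, at 1, 3 and 5 h. Comparison was against pre-dose values by paired t-test.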

[9] = Terminal half-life in rat at 10 mg/kg, iv; type: ADME, organism-based; settings: in vivo, read-out: beta t1/2
In short: (§4)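 Male rats dosed at 10 mg/kg, intravenously (n = 5) or orally (n = 4). Parameters taken from the plasma concentration-time curve and reported as mean ± SD. Brain-to-plasma ratio measured 2 h after dosing. Tmax given as median with range.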

[10] = Mean residence time in rat at 10 mg/kg, iv; type: ADME, organism-based; settings: in vivo; in short: as §4
[11] = AUClast in rat at 10 mg/kg, iv; type: ADME, organism-based; parameters: dose 10 mg/kg, route intravenous, time 0 - last; settings: in vivo; in short: as §4
[12] = Oral bioavailability in rat at 10 mg/kg; type: ADME, organism-based; settings: in vivo; in short: as §4
[13] = Terminal half-life in rat at 10 mg/kg, po; type: ADME, organism-based; settings: in vivo, read-out: beta t1/2; in short: as §4
[14] = Cmax in rat at 10 mg/kg, po; type: ADME, organism-based; parameters: dose 10 mg/kg, route oral; settings: in vivo; in short: as §4
[15] = AUClast in rat at 10 mg/kg, po; type: ADME, organism-based; parameters: dose 10 mg/kg, route oral, time 0 - last; settings: in vivo; in short: as §4
[16] = Ratio of drug level in brain to plasma in rat at 10 mg/kg, iv measured at 2 hrs post dose; type: ADME, organism-based; settings: brain and plasma, read-out: BPR; in short: as §4
[17] = Tmax in rat at 10 mg/kg, po; type: ADME, organism-based; settings: in vivo; in short: as §4
[18] = AUC (0 to infinity) in rat at 10 mg/kg, po; type: ADME, organism-based; parameters: dose 10 mg/kg, route oral, time infinity; settings: in vivo; in short: as §4
[19] = tested on: Rattus norvegicus; assay: Anti-algetic activity in rat streptozotocin-induced neuropathic pain model assessed as reduction in mechanical allodynia at 100 mg/kg, po measured after 3 hrs; type: functional, organism-based; in short: as §3
[20] = Ratio of drug level in brain to plasma in rat at 10 mg/kg, po measured at 2 hrs post dose; type: ADME, organism-based; settings: brain and plasma, read-out: BPR; in short: as §4
[21] = tested on: Rattus norvegicus; assay: Anti-algetic activity in rat streptozotocin-induced neuropathic pain model assessed as reduction in mechanical allodynia at 50 mg/kg, po measured after 1 to 5 hrs; type: functional, organism-based; in short: as §2
[22] = AUC (0 to infinity) in rat at 10 mg/kg, iv; type: ADME, organism-based; parameters: dose 10 mg/kg, route intravenous, time infinity; settings: in vivo; in short: as §4
[23] = Clearance in rat at 10 mg/kg, iv; type: ADME, organism-based; settings: in vivo; in short: as §4
[24] = tested on: Rattus norvegicus; assay: Anti-algetic activity in rat streptozotocin-induced neuropathic pain model assessed as reduction in heat hypersensitivity at 50 mg/kg, po measured after 1 to 5 hrs; type: functional, organism-based; in short: as §2
[25] = biological target: T2, CYP1A2 (Homo sapiens, UniProt P05177); assay: Inhibition of recombinant human CYP1A2 expressed in baculosomes assessed as residual activity at 10 uM using vivid EOMCC as substrate after 15 mins in presence of NADPH by fluorescence assay relative to control; type: ADME; settings: probe Vivid EOMCC, read-out: Activity; in short: as §1
T2 sequence (P05177 whole entry): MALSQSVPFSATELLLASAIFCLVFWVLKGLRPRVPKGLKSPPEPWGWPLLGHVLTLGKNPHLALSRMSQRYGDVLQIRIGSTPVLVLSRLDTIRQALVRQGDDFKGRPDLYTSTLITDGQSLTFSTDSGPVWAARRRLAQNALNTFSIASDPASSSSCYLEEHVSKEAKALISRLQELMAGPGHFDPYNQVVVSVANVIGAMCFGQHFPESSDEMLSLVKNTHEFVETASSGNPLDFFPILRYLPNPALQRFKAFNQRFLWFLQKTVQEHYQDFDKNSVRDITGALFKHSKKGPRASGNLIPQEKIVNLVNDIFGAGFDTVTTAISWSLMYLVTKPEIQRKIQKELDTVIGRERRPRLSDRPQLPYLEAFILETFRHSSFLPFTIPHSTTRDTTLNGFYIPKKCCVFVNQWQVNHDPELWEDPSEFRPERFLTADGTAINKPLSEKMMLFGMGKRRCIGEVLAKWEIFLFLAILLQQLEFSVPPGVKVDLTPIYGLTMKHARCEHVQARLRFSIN

[26] = tested on: Rattus norvegicus; assay: Anti-algetic activity in rat streptozotocin-induced neuropathic pain model assessed as reduction in heat hypersensitivity at 100 mg/kg, po measured after 1 to 5 hrs; type: functional, organism-based
In short: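 Type 1 diabetes induced in rats by intraperitoneal STZ (65 mg/kg); after 4 weeks, neuropathic rats selected by blood glucose level and pain behaviour. Single oral dose of 100 mg/kg given to groups of 5 or 6 rats; heat hypersensitivity tested at 1, 3 and 5 h. Changes compared with pre-administration values by paired t-test.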

[27] = tested on: Rattus norvegicus; assay: Anti-algetic activity in rat streptozotocin-induced neuropathic pain model assessed as reduction in mechanical allodynia at 100 mg/kg, po measured after 1 to 5 hrs; type: functional, organism-based
In short: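 Rats made diabetic by intraperitoneal STZ (65 mg/kg); 4 weeks later, rats with established neuropathic pain chosen by blood glucose level and behavioural testing. Single oral 100 mg/kg dose given to groups of 5 or 6 rats. Mechanical allodynia measured with von Frey filaments at 1, 3 and 5 h; paired t-test against pre-administration values.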

CYP2D6, sequence (P10635 whole entry): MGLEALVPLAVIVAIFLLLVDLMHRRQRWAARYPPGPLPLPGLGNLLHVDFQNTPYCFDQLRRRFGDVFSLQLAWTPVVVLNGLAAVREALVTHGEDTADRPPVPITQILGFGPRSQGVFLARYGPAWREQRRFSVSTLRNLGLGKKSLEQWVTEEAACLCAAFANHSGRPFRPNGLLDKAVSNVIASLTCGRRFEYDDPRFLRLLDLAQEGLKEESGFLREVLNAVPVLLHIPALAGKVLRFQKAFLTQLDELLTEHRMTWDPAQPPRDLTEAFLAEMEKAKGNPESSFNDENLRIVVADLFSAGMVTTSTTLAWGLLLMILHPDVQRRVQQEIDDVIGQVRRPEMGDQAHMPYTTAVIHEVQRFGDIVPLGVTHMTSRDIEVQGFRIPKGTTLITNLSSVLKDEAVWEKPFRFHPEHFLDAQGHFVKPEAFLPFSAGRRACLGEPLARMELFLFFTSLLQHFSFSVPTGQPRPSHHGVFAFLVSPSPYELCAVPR
T1 sequence (O95180 whole entry): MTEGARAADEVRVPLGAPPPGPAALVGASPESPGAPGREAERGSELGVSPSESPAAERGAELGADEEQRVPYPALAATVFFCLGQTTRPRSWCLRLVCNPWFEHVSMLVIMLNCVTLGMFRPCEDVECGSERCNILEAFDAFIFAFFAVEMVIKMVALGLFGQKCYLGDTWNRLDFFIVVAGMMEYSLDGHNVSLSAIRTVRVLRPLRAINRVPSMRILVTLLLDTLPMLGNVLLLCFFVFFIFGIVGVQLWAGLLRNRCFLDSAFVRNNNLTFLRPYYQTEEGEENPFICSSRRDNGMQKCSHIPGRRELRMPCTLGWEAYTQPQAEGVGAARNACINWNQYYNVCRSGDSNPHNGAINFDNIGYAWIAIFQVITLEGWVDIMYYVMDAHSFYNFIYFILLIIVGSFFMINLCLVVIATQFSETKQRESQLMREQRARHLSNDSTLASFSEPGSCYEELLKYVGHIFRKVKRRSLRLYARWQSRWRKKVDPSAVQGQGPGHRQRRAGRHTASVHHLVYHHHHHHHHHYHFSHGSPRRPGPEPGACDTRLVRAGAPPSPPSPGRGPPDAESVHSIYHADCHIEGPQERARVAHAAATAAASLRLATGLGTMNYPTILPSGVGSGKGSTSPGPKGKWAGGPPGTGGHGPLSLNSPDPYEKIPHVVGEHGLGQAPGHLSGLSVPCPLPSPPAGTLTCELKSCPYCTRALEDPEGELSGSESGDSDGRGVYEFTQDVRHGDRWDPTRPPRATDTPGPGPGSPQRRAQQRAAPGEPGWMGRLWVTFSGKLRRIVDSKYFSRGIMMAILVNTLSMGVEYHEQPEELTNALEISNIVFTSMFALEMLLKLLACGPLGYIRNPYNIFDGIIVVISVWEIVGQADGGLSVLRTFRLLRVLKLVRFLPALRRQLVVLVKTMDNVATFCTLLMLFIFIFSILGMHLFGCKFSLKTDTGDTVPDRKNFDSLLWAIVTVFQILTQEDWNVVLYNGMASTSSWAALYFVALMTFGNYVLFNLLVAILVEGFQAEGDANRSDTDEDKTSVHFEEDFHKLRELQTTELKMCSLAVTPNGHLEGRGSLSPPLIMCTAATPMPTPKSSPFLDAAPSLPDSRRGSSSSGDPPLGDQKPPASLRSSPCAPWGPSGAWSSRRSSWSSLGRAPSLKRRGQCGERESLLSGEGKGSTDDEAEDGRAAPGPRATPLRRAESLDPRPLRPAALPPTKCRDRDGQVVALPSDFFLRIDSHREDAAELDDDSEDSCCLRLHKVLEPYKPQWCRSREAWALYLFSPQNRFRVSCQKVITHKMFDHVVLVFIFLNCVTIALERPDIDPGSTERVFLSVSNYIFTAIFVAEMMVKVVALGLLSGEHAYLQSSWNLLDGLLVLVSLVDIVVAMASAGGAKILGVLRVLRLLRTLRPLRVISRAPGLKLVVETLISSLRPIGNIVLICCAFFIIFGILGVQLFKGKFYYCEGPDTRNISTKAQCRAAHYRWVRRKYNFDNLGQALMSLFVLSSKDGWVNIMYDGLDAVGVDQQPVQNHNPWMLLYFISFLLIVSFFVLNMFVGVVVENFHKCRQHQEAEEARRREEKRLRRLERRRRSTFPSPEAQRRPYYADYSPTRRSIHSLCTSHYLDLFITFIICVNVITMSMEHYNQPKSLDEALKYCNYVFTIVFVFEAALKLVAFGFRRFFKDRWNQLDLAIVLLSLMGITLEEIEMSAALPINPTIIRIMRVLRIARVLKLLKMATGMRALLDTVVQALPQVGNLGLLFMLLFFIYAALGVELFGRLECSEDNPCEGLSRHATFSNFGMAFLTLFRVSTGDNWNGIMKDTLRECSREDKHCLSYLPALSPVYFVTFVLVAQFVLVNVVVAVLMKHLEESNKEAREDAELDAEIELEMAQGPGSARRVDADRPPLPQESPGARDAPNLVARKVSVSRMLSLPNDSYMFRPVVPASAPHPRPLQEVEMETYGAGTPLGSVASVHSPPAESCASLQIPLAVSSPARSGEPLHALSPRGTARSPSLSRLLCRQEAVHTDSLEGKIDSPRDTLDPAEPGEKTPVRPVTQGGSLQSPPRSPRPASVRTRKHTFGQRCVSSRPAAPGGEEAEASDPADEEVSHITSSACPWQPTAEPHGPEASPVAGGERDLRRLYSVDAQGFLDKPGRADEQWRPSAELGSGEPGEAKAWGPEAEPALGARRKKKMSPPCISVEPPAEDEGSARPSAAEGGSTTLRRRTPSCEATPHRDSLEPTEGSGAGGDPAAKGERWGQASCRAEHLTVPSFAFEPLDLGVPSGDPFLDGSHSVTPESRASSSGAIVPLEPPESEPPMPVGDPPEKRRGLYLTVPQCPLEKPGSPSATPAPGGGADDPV
CYP3A4, sequence (P08684 whole entry): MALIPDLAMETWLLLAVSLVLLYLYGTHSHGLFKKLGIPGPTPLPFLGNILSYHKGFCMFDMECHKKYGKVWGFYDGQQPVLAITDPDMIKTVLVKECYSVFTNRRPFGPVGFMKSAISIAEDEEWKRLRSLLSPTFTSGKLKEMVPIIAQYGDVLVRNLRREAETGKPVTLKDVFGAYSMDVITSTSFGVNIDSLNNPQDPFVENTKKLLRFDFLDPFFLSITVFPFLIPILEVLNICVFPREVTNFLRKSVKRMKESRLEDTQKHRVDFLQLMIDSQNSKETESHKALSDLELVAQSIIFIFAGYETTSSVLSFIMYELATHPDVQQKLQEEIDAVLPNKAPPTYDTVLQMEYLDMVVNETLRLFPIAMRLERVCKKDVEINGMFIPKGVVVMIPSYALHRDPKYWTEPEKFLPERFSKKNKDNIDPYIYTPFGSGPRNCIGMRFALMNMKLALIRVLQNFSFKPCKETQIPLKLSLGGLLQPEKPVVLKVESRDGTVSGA
CYP2C9, sequence (P11712 whole entry, canonical isoform): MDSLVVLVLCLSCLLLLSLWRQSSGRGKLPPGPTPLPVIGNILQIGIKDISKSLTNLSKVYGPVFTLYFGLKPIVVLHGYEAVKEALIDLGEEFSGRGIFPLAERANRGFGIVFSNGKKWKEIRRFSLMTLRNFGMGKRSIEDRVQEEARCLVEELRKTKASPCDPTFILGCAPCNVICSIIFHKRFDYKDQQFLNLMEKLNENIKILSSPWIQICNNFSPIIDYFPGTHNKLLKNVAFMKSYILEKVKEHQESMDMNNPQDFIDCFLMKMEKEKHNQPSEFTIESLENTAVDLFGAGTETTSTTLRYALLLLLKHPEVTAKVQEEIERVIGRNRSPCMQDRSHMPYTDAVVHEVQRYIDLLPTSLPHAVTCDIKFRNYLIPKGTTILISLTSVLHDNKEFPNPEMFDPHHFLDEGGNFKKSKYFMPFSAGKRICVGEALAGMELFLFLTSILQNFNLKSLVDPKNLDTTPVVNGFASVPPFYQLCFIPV

With `CC(C)(C)n1nc(CN2Cc3ccccc3S2(=O)=O)cc1-c1ccc(N2CCCCC2)cc1` the inhibition [1] was 16.3%.

`Cc1c(CNS(=O)(=O)c2ccccc2)nn(-c2ccccc2)c1CC(C)C` gave an IC50 [2] of 4.3 µM, an inhibition [1] of 72% and an activity at 0.25 h, 10 µM [3] of 45.2%. The activity at 0.25 h, 10 µM [4] was 45.2%, the remaining at 0.5 h, 1 µM [5] was 0.26% and the activity at 0.25 h, 10 µM [6] was 38.7%.

For `CC(C)c1cc(CN2Cc3ccccc3S2(=O)=O)nn1-c1ccc(F)cc1`, the Activity [7] was “Active”, the IC50 [2] was 2.32 µM and the Activity [8] was “inactive”. It also gave an inhibition [1] of 71.6%, a half-life [9] of 2.94 h and an MRT [10] of 1.7 h. The AUC(0-t) [11] was 2630 ng·h/mL, the bioavailability [12] was 9.2% and the half-life [13] was 1.96 h. The Cmax [14] was 100 ng/mL, the activity at 0.25 h, 10 µM [3] was 103% and the AUC(0-t) [15] was 243 ng·h/mL. The Kp at 2 h [16] was 1.28, the activity at 0.25 h, 10 µM [4] was 90.6% and the Tmax [17] was 2.5 h. For the same compound, the AUC(0-inf) [18] was 274 ng·h/mL, the Activity [19] was “inactive” and the remaining at 0.5 h, 1 µM [5] was 102%. For the same compound, the activity at 0.25 h, 10 µM [6] was 45.7%, the Kp at 2 h [20] was 0.13 and the Activity [21] was “inactive”. For the same compound, the AUC(0-inf) [22] was 2980 ng·h/mL, the clearance [23] was 57.7 mL/min/kg and the Activity [24] was “inactive”. It also gave an activity at 0.25 h, 10 µM [25] of 110%.

Work on `CC(C)n1nc(CN2Cc3ccccc3S2(=O)=O)cc1-c1ccccc1` yielded an inhibition [1] of 22.1%.

In the case of `CC(C)(C)n1nc(CN2Cc3ccccc3S2(=O)=O)cc1-c1ccccc1`, the inhibition [1] is reported as 18.7%.

In the case of `CC(C)c1cc(CN2Cc3ccccc3S2(=O)=O)nn1-c1ccccc1`, the IC50 [2] is reported as 2.52 µM, the inhibition [1] is reported as 75.5% and the activity at 0.25 h, 10 µM [3] is reported as 14.2%. It also gave an activity at 0.25 h, 10 µM [4] of 86.6%, a remaining at 0.5 h, 1 µM [5] of 4.69% and an activity at 0.25 h, 10 µM [6] of 47.2%.

For `CC(C)(C)n1nc(CN2Cc3ccccc3S2(=O)=O)cc1-c1ccc(F)cc1`, the inhibition [1] was 23.1%.

`CC(C)(C)n1nc(CN2Cc3ccccc3S2(=O)=O)cc1-c1ccc(C(F)(F)F)cc1` gave an inhibition [1] of 20.8%.

Work on `CC(C)c1cc(CN2Cc3ccccc3S2(=O)=O)nn1-c1c(Cl)cccc1Cl` yielded an inhibition [1] of 29.5%.

For `CC(C)c1cc(CN2Cc3ccccc3S2(=O)=O)nn1C(C)(C)C`, the IC50 [2] was 3.69 µM, the inhibition [1] was 68% and the activity at 0.25 h, 10 µM [3] was 90.7%. For the same compound, the activity at 0.25 h, 10 µM [4] was 78.8%, the remaining at 0.5 h, 1 µM [5] was 103% and the activity at 0.25 h, 10 µM [6] was 52.1%. The activity at 0.25 h, 10 µM [25] was 123%.

For `CC(C)Cc1cc(CNS(=O)(=O)c2ccccc2)nn1-c1ccccc1`, the remaining at 0.5 h, 1 µM [5] was 13.9%.

With `CC(C)(C)n1nc(CN2Cc3ccccc3S2(=O)=O)cc1-c1ccc(C2CCCCC2)cc1` the inhibition [1] was 9.86%.

With `NCC1(CC(=O)O)CCCCC1` the Activity [26] was “Active” and the Activity [27] was “inactive”.

With `CC(C)n1nc(CN2Cc3ccccc3S2(=O)=O)cc1-c1ccc(F)cc1` the inhibition [1] was 16.5%.

`CC(C)Cc1cc(CN(C)S(=O)(=O)c2ccccc2)nn1-c1ccccc1` showed an inhibition [1] of 54.2% and a remaining at 0.5 h, 1 µM [5] of 1.46%.

Reference: ChEMBL document CHEMBL4052773, “Synthesis and diabetic neuropathic pain-alleviating effects of 2N-(pyrazol-3-yl)methylbenzo[d]isothiazole-1,1-dioxide derivatives” (Bioorg Med Chem, 2017)
